Experimental data taken from paper PMC7357868 (ACS chemical biology, 2019).

Key:
hpol κ [1] = target: T1, hpol κ (Homo sapiens, UniProt Q9UBT6); assay: TAMRA strand-displacement fluorescence assay of DNA polymerase activity; type: biochemical
T1 sequence (Q9UBT6 19-526): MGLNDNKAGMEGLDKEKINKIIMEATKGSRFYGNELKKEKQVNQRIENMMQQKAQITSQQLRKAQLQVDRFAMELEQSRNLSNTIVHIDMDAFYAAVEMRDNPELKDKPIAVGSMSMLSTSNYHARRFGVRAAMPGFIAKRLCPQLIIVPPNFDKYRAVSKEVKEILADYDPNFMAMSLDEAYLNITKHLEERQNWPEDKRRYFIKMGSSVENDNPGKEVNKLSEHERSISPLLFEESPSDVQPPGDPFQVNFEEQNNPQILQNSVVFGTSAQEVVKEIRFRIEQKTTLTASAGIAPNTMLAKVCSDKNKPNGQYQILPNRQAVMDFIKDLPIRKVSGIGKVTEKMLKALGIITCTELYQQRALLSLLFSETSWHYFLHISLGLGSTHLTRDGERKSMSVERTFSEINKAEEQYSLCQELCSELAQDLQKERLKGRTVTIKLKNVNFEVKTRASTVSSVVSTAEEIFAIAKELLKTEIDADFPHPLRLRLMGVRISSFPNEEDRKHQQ

hpol κ [2] = target: T1, hpol κ; assay: Steady-state kinetic analysis of dTTP insertion; type: biochemical; conditions: 0.5 nM hpol κ, 25 nM DNA, varying inhibitor concentration
hpol β = hpol β (Homo sapiens, UniProt P06746); assay: TAMRA strand-displacement selectivity assay, X-family pol; type: biochemical; conditions: 10 μM IAG-10, 1 nM hpol β
[3] = target: T2, hpol η binding to primer-template DNA (Homo sapiens, UniProt Q9Y253); assay: Fluorescence anisotropy DNA binding assay; conditions: inhibitor concentration near the IC50 for pol activity; 2 nM FAM-labeled p/t-DNA
T2 sequence (Q9Y253 1-437): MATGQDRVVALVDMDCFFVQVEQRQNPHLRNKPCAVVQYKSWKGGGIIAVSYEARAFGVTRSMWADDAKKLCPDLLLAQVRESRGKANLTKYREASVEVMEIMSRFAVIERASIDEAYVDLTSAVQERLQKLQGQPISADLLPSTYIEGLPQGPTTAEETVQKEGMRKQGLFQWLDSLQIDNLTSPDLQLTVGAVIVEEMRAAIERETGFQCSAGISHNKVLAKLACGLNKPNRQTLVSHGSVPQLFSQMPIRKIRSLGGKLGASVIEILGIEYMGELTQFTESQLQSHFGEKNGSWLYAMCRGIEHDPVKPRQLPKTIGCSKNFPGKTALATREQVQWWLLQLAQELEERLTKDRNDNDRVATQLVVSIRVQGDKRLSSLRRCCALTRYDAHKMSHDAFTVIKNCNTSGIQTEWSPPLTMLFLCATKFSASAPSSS

[4] = test system: hpol κ-proficient HAP-1 cells; assay: Clonogenic survival assay; type: cell-based, human
[5] = test system: hpol κ-deficient HAP-1 cells; assay: Alkaline comet assay; type: cell-based, human
Procedure, shortened: (§1)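 100 000 HAP-1 cells per well, test compound 0.5 μM alone or with alkylating agent (100 μM), 1 h; DMSO control. Cells embedded in low-melting agarose (200–300 per well), lysed 1 h, alkaline unwinding (200 mM NaOH, 1 mM EDTA) 20 min RT, electrophoresis 21 V, 30 min, 4 °C, SYBR Gold stain. Read-out is % DNA in tail per cell; ≥20 cells per replicate, three biological replicates, mean ±SD.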

hpol η [6] = target: T3, hpol η (Homo sapiens, UniProt Q9Y253); assay: Steady-state kinetic analysis of nucleotide insertion; type: biochemical; conditions: increasing IAG-10 concentration
T3 sequence (Q9Y253 1-437): T2 sequence (Q9Y253 1-437)

hpol ι = target: T4, hpol ι (Homo sapiens, UniProt Q9UNA4); assay: Gel-based primer extension assay; type: biochemical; conditions: 10 μM IAG-10, 10 nM hpol ι
T4 sequence (Q9UNA4 1-446): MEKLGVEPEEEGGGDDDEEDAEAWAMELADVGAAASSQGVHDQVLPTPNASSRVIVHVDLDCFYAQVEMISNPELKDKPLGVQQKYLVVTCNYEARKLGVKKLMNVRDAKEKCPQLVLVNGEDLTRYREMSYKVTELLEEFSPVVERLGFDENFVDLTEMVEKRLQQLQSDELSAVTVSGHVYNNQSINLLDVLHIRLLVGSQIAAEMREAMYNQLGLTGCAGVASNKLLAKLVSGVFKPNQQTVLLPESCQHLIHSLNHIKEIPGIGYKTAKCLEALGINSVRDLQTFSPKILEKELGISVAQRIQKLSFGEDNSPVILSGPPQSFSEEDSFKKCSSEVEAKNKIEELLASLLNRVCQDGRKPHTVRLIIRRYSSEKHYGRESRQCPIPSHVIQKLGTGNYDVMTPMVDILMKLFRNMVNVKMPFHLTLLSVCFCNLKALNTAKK

hpol η [7] = target: T3, hpol η; assay: TAMRA strand-displacement fluorescence assay of DNA polymerase activity; type: biochemical; conditions: 95% CI in parentheses
[8] = test system: hpol κ-proficient HAP-1 cells; assay: Alkaline comet assay; type: cell-based, human
Procedure, shortened: as §1

hRev1 = target: T5, hRev1 (Homo sapiens, UniProt Q9UBZ9); assay: Gel-based primer extension assay; type: biochemical; conditions: 10 μM IAG-10, 10 nM hRev1
T5 sequence (Q9UBZ9 330-833): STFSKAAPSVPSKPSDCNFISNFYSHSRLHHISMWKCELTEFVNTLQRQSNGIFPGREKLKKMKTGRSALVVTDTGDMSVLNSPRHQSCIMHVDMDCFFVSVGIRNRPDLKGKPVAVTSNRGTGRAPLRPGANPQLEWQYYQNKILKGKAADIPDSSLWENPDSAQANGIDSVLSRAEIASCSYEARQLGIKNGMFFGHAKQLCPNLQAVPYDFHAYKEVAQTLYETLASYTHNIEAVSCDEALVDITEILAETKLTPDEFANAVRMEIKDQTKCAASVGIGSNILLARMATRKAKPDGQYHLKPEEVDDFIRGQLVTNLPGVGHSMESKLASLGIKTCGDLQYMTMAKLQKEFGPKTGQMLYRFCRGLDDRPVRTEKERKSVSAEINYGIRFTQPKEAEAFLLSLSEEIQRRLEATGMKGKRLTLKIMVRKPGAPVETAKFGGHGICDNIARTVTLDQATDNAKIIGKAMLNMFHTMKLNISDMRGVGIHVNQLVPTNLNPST

[9] = 100 μM TMZ + 0.5 μM IAG-10, compared with TMZ alone

`Cl.[H]/N=C(\N)NN=Cc1cn(C(=O)c2cccc3ccccc23)c2ccc(Cl)cc12` [IAG-10, (E)-2-((1-(1-naphthoyl)-5-chloro-1H-indol-3-yl)-methylene)hydrazine-1-carboximidamide hydrochloride] was tested, and the “polymerase activity in presence of compound” value (shortened to “polymerase activity”) (hpol κ [1]; 10 μM IAG-10, 25 nM hpol κ) was “only hpol κ activity was inhibited”, the “inhibition of enzyme activity in the initial screen” value (hpol κ [1]; 40 μM compound, 1 nM hpol κ, 50 nM DNA, relative to DMSO control) was “greatest inhibitory action” and the IC50 (hpol κ [1]; IC50, 0.1 nM hpol κ, 0.5 nM DNA, 95% CI in parentheses) was 0.72 µM. For the same molecule, the IC50 (hpol κ [1]; IC50, 0.2 nM hpol κ, 1 nM DNA, 95% CI in parentheses) was 1.1 µM, the IC50 (hpol κ [1]; IC50, 0.2 nM hpol κ, 2.5 nM DNA, 95% CI in parentheses) was 1.4 µM and the IC50 (hpol κ [1]; IC50, 0.5 nM hpol κ, 10 nM DNA, 95% CI in parentheses) was 8.9 µM. The IC50 (hpol κ [1]; IC50, 1 nM hpol κ, 25 nM DNA, 95% CI in parentheses) was 8.9 µM, the IC50 (hpol κ [1]; IC50, 1 nM hpol κ, 50 nM DNA, 100 μM dTTP, 1 mM MgCl2, 25 °C, mean n = 3) was 7.2 µM and the “specificity for hpol κ over η” value (hpol κ [1]; initial reaction conditions (higher enzyme and DNA)) was ~ 2 fold. The “specificity for hpol κ over η” value (hpol κ [1]; lower concentrations of enzyme and DNA) was ~ 30 fold, the “effect on turnover number (kcat)” value (hpol κ [2]) was “sharp decrease” and the “polymerase activity” value (hpol β) was “only hpol κ activity was inhibited”. The “increase in the Kd,DNA” value [3] was 20–30%, the colony formation ([4]; 0.5 μM IAG-10 alone) was “does not impair colony formation” and the “colonies formed relative to untreated cells” value ([4]; 250 μM TMZ + 0.5 μM IAG-10 cotreatment, 1 h, 10 days culture) was ~ 40%. The “DNA damage (% DNA in tail) over control” value ([5]; 0.5 μM IAG-10 alone, 1 h) was “did not increase DNA damage over control”, the “DNA damage (% DNA in tail)” value [5, 9] was “did not increase further” and the “effect on Michaelis constant” value (hpol η [6]) was “linear increase”. The effect on kcat (hpol η [6]) was “no measurable change”, the “polymerase activity” value (hpol ι) was “only hpol κ was inhibited” and the IC50 (hpol η [7]; IC50, 0.2 nM hpol η, 2 nM DNA) was 22.5 µM. For the same molecule, the IC50 (hpol η [7]; IC50, 1 nM hpol η, 50 nM DNA) was 14.3 µM, the “DNA damage (% DNA in tail) compared to control” value ([8]; 0.5 μM IAG-10 alone, 1 h) was “approximately twofold” and the “DNA damage (% DNA in tail)” value [8, 9] was “increased even further”. The “polymerase activity” value (hRev1) was “only hpol κ was inhibited”.
